Measured values taken from ChEMBL document CHEMBL5058577, “EUbOPEN Chemogenomics Library 2 (Multiplex)” (2022).

Test system: HEK-293T
Assay: Multiplex assay against HEK293T
Assay type: toxicity, cell-based
Details: human
How it was run: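 Live cells were stained at seeding with Hoechst33342, BioTracker Green Microtubule Cytoskeleton Dye, MitoTracker Red and Annexin V Alexa Fluor 680, then imaged on a CQ1 microscope at 37°C and 5% CO2 after compound addition. CellPathfinder machine-learning gating split cells into Hoechst high-intensity objects or normal cells. Normal cells were split into healthy, pyknosed or fragmented nuclei, and pyknosed cells into mitotic or apoptotic. Tubulin, mitochondrial-mass and membrane-permeability phenotypes are per cents of healthy-nucleus cells.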

[1] = 12 h, 1 µM, compound concentration 1 uM, replicate 1
[2] = 12 h, 1 µM, compound concentration 1 uM, replicate 2
[3] = 12 h, 10 µM, compound concentration 10 uM, replicate 1
[4] = 12 h, 10 µM, compound concentration 10 uM, replicate 2
[5] = 24 h, 1 µM, compound concentration 1 uM, replicate 1
[6] = 24 h, 1 µM, compound concentration 1 uM, replicate 2
[7] = 24 h, 10 µM, compound concentration 10 uM, replicate 1
[8] = 24 h, 10 µM, compound concentration 10 uM, replicate 2
[9] = 48 h, 1 µM, compound concentration 1 uM, replicate 1
[10] = 48 h, 1 µM, compound concentration 1 uM, replicate 2
[11] = 48 h, 10 µM, compound concentration 10 uM, replicate 1
[12] = 48 h, 10 µM, compound concentration 10 uM, replicate 2

## O=C(O)Cc1ccccc1Nc1c(Cl)cccc1Cl [DICLOFENAC]
[1]
  Population Apoptotic (%): 36%
  Population Fragmented Nuclei (%): 7%
  Population Healthy Nuclei (%): 77%
  Population Hoechst High Intensity Objects (%): 5%
  Population Membrane Permeable-Phenotype (%): 0%
  Population Mitochondria Different-Phenotype (%): 53%
  Population Mitotic Cells (%): 63%
  Population Normal (%): 94%
  Population Pyknosed Nuclei (%): 14%
  Population Tubulin-Different-Phenotype (%): 32%
  Total Cell Count: 376
[2]
  Population Apoptotic (%): 52%
  Population Healthy Nuclei (%): 79%
  Population Hoechst High Intensity Objects (%): 10%
  Population Mitochondria Different-Phenotype (%): 61%
  Population Mitotic Cells (%): 47%
  Population Normal (%): 89%
  Population Pyknosed Nuclei (%): 13%
  Population Tubulin-Different-Phenotype (%): 23%
  Total Cell Count: 324
[3]
  Population Apoptotic (%): 30%
  Population Fragmented Nuclei (%): 7%
  Population Healthy Nuclei (%): 77%
  Population Hoechst High Intensity Objects (%): 6%
  Population Membrane Permeable-Phenotype (%): 0%
  Population Mitochondria Different-Phenotype (%): 45%
  Population Mitotic Cells (%): 69%
  Population Normal (%): 93%
  Population Pyknosed Nuclei (%): 14%
  Population Tubulin-Different-Phenotype (%): 35%
  Total Cell Count: 480
[4]
  Population Apoptotic (%): 57%
  Population Healthy Nuclei (%): 75%
  Population Hoechst High Intensity Objects (%): 14%
  Population Mitochondria Different-Phenotype (%): 68%
  Population Mitotic Cells (%): 42%
  Population Normal (%): 85%
  Population Pyknosed Nuclei (%): 17%
  Total Cell Count: 370
[5]
  Population Apoptotic (%): 30%
  Population Fragmented Nuclei (%): 7%
  Population Healthy Nuclei (%): 76%
  Population Hoechst High Intensity Objects (%): 3%
  Population Membrane Permeable-Phenotype (%): 0%
  Population Mitochondria Different-Phenotype (%): 44%
  Population Mitotic Cells (%): 69%
  Population Normal (%): 96%
  Population Pyknosed Nuclei (%): 15%
  Population Tubulin-Different-Phenotype (%): 24%
  Total Cell Count: 456
[6]
  Population Apoptotic (%): 45%
  Population Fragmented Nuclei (%): 6%
  Population Healthy Nuclei (%): 78%
  Population Hoechst High Intensity Objects (%): 10%
  Population Mitochondria Different-Phenotype (%): 37%
  Population Mitotic Cells (%): 54%
  Population Normal (%): 89%
  Population Pyknosed Nuclei (%): 14%
  Population Tubulin-Different-Phenotype (%): 9%
  Total Cell Count: 418
[7]
  Population Apoptotic (%): 25%
  Population Fragmented Nuclei (%): 10%
  Population Healthy Nuclei (%): 77%
  Population Hoechst High Intensity Objects (%): 4%
  Population Membrane Permeable-Phenotype (%): 0%
  Population Mitochondria Different-Phenotype (%): 29%
  Population Mitotic Cells (%): 74%
  Population Normal (%): 95%
  Population Pyknosed Nuclei (%): 12%
  Population Tubulin-Different-Phenotype (%): 29%
  Total Cell Count: 650
[8]
  Population Apoptotic (%): 49%
  Population Healthy Nuclei (%): 75%
  Population Hoechst High Intensity Objects (%): 9%
  Population Mitochondria Different-Phenotype (%): 50%
  Population Mitotic Cells (%): 50%
  Population Normal (%): 90%
  Population Pyknosed Nuclei (%): 14%
  Population Tubulin-Different-Phenotype (%): 26%
  Total Cell Count: 462
[9]
  Population Apoptotic (%): 23%
  Population Fragmented Nuclei (%): 11%
  Population Healthy Nuclei (%): 82%
  Population Hoechst High Intensity Objects (%): 2%
  Population Membrane Permeable-Phenotype (%): 1%
  Population Mitochondria Different-Phenotype (%): 22%
  Population Mitotic Cells (%): 76%
  Population Normal (%): 97%
  Population Pyknosed Nuclei (%): 6%
  Population Tubulin-Different-Phenotype (%): 15%
  Total Cell Count: 730
[10]
  Population Apoptotic (%): 33%
  Population Fragmented Nuclei (%): 15%
  Population Healthy Nuclei (%): 79%
  Population Mitochondria Different-Phenotype (%): 16%
  Population Mitotic Cells (%): 66%
  Population Pyknosed Nuclei (%): 4%
  Population Tubulin-Different-Phenotype (%): 10%
  Total Cell Count: 697
[11]
  Population Apoptotic (%): 36%
  Population Fragmented Nuclei (%): 12%
  Population Healthy Nuclei (%): 80%
  Population Hoechst High Intensity Objects (%): 3%
  Population Membrane Permeable-Phenotype (%): 1%
  Population Mitochondria Different-Phenotype (%): 17%
  Population Mitotic Cells (%): 63%
  Population Normal (%): 96%
  Population Pyknosed Nuclei (%): 7%
  Population Tubulin-Different-Phenotype (%): 18%
  Total Cell Count: 883
[12]
  Population Fragmented Nuclei (%): 16%
  Population Healthy Nuclei (%): 75%
  Population Hoechst High Intensity Objects (%): 4%
  Population Membrane Permeable-Phenotype (%): 0%
  Population Mitochondria Different-Phenotype (%): 36%
  Population Normal (%): 95%
  Population Tubulin-Different-Phenotype (%): 17%
  Total Cell Count: 649
